Screening results (PubChem BioAssay)
PKA-R1A activ: PKA-R1A complex activation. PKA-R1A dissociation, Cy5-IP20 fluorescence polarization; scaled: DMSO 0%, 113 µM cGMP 100%. activation, % at 11.4 µM. 340,000 compounds, 0.083% hits. AID 504707;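 active means percent activation above the mean of all tested compounds plus 3 SD, cut at about 19% in these data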;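 further: higher means more PKAc released from R1A so a rise in polarization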
Vif inh: blocks HIV Vif function. inhibition, % at 7.49 µM. AID 602346. HEK293T cells, Vif self-association by quenched fluorescence, imaging, 24 h. 340,000 compounds, 0.35% hits; in the data active means inhibition above about 50%, passing the limit was not always enough; inconclusive means no clear call, values can overlap the other calls; inactive means below about 31%
SR-BI HDL uptake: blocks mouse SR-BI lipid uptake from DiI-HDL. ldlA[mSR-BI] CHO cells, DiI-HDL uptake fluorescence, 3 h. inhibition, % at 12.5 µM. AID 488896. 320,000 compounds, 0.96% hits;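 active means mean replicate inhibition of at least 70% and a set share of replicates each scoring 70 or more; inconclusive means meets just one of the two criteria; inactive means fails both criteria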
Target sequence (Q61009 whole entry, looked up): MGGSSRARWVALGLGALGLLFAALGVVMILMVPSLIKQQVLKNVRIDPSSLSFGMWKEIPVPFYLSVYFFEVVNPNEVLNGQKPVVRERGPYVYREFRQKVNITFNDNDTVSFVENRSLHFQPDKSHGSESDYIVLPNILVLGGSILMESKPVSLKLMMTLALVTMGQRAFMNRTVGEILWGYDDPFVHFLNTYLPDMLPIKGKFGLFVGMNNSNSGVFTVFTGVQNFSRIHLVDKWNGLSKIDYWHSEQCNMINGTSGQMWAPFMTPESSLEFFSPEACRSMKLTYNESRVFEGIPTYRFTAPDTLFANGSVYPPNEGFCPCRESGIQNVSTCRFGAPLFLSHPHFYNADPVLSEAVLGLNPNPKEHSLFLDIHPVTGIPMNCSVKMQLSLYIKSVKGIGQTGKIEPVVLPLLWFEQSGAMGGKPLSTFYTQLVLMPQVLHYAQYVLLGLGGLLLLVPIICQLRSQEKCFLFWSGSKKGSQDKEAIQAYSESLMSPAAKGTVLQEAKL
PKA-R2B activ: activators of human PKA-R2B complex; 340,000 compounds, 0.079% hits; PKA-R2B holoenzyme dissociation, Cy5-IP20 fluorescence polarization; R2B truncated from residue 108, S112A mutant; 0% DMSO only, 100% 113 µM cGMP; activation, % at 11.4 µM;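 active means activation above a cutoff set at the mean over all compounds plus 3 SD, cut at about 18% in these data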;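 further: higher means more holoenzyme dissociation and a rise in polarization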
SR-BI uptake up: enhances SR-BI lipid uptake from DiI-HDL; CHO ldlA[mSR-BI] cells, DiI-HDL uptake fluorescence, 3 h; 100 = double the neutral-control signal; activation, % at 12.5 µM; 320,000 compounds, 0.096% hits;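 active means mean replicate activation of at least 60% and every replicate at or above 60%; inconclusive means mean or all-replicate condition met, but not both; inactive means mean below 60% and not all replicates reaching 60%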
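Assay system: CHO ldlA[mSR-BI] cells, LDL receptor-null, SR-BI overexpressing; medium: Ham's F12 with 0.5% BSA, HEPES 25 mM, pH 7.4; also added: DiI-HDL 10 µg/mL; timing: 3 h uptake period with compound, 37 °C; signal: DiI fluorescence, bottom read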
Of the large screens only hits and unclear results are named; the others gave an inactive call. Sampled rows, rich in hits. Any-hit rate of the full collection: about 1.4%.

Cc1ccc(N(C(=O)c2csnn2)C(C(=O)NC2CCCC2)c2ccccn2)cc1 (centres undefined)	Vif inh 56 (no result: SR-BI HDL uptake, SR-BI uptake up)
Cc1c(C(=O)NCc2cccs2)oc2ccc(Br)cc12	none
CCc1ccc(C(=O)COC(=O)c2cc([N+](=O)[O-])ccc2N2CCOCC2)cc1	SR-BI HDL uptake 81
O=C(Nc1ccccc1N1CCOCC1)c1cccc2ccccc12	none (no result: SR-BI HDL uptake, SR-BI uptake up)
Cc1ccc(C(CCN)c2ccco2)cc1 (centres undefined)	none
COc1ccc(NC(=O)C(=O)Nc2cccc3cccnc23)cc1OC	none
CCCCCC(=O)Nc1ccc(Cc2ccncc2)cc1	Vif inh 80
Cc1ccc(-c2cc(-c3ccco3)c3c(N)c(C(=O)NN)oc3n2)cc1	SR-BI HDL uptake 78
Fc1ccc(NC(=S)N/N=C/c2ccc(F)c(F)c2)c(F)c1	Vif inh 110
COc1ccc(C(=O)NC2CCCc3ccccc32)cc1S(=O)(=O)N1CCOCC1 (centres undefined)	none
O=C(OCc1ccc(Br)cc1)c1cc([N+](=O)[O-])ccc1N1CCOCC1	none (no result: Vif inh, SR-BI HDL uptake, SR-BI uptake up)
Cc1ccc(F)cc1NC(=O)CCc1c(C)nn(-c2ccc(N3CCCCC3)nn2)c1C	Vif inh inconclusive, SR-BI HDL uptake 81
COc1ccc(C(=O)Nc2cccc(NC(=O)c3ccc(OC)c(OC)c3)n2)cc1OC	SR-BI HDL uptake 81
O=C(NNC(=O)c1cc(Cl)ccc1O)c1cccc(S(=O)(=O)N2CCOCC2)c1	SR-BI HDL uptake 107
O=C(NC1CCCC1)C(c1ccccn1)N(C(=O)c1csnn1)c1ccccc1 (centres undefined)	none
COc1c2ccoc2nc2c(OC)c(OCC(OC(C)=O)C(C)(C)O)ccc12 (centres undefined)	Vif inh inconclusive
COc1ccc(O)c(/C=N/NC(=O)c2ccc(CSc3nc(C)cc(C)n3)cc2)c1	SR-BI HDL uptake 125
Nc1cc([N+](=O)[O-])cc2oc(-c3ccccc3)cc12	SR-BI HDL uptake 70
Cc1cccc(Nc2nc(N)nc(CCl)n2)c1	Vif inh 142
COc1ccc(C(=O)NC(=S)Nc2ccccc2N2CCOCC2)cc1Br	none
O=C(/C=C\c1ccco1)Nc1cc([N+](=O)[O-])ccc1F	Vif inh 64
COc1cccc(C2C(C#N)=C(N)OC(C(C)(C)C)=C2C#N)c1 (centres undefined)	none
CC1(C)CC(=O)C2=C(C1)N(Cc1ccco1)C(=O)NC2(C(F)(F)F)C(F)(F)F	Vif inh 54
COc1ccccc1OP(=O)(O)Oc1ccccc1OC	none
COc1ccc(OC)c(-c2csc(NC(=O)C3CSC4(C)CCC(=O)N34)n2)c1 (centres undefined)	SR-BI HDL uptake 82
CCOC(=O)c1ccc(NC(=O)c2ncn3c2C(=O)NC[C@@H]3C)cc1	none (no result: SR-BI HDL uptake, SR-BI uptake up)
O=C(NC1CCCC1)C(c1ccccn1)N(C(=O)c1csnn1)c1ccccc1Br (centres undefined)	none
COc1ccc(-c2csc(C(O)c3ccc(F)cc3)n2)cc1OC (centres undefined)	none (no result: PKA-R1A activ, SR-BI HDL uptake, PKA-R2B activ, SR-BI uptake up)
O=C(N/N=C/c1ccc(N2CCOCC2)s1)c1ccccc1Br	none
O=C(N/N=C/c1cc(Cl)cc(Cl)c1O)c1ccncc1	SR-BI HDL uptake 132
Cc1ccc(C)c(NC(=O)CN(C)C(=O)c2cccc(S(=O)(=O)N3CCCC3)c2)c1	Vif inh 53
CCN(CC)S(=O)(=O)c1ccc2[nH]c(=O)cc(C(=O)Nc3ccccc3N3CCCC3)c2c1	none
Cc1[nH]n(-c2ccccc2)c(=O)c1N=Nc1c(O)cc(S(=O)(=O)N(C)C)c2ccccc12	SR-BI HDL uptake 136
CC(=O)N/C(=C\c1ccccc1)C(=O)OC(C)C(=O)c1ccccc1 (centres undefined)	none
Cc1sc(NC(=O)c2sc3nc4c(C)cccc4cc3c2N)c(C#N)c1C	Vif inh 53, SR-BI HDL uptake 90
O=C(NC(c1ccc(Cl)cc1)c1cnccn1)C1CCN(Cc2cccc(C(F)(F)F)c2)CC1 (centres undefined)	none (no result: PKA-R1A activ, SR-BI HDL uptake, PKA-R2B activ, SR-BI uptake up)
COc1ccccc1N1CCN(C(=O)c2cccc(S(=O)(=O)Nc3ccccc3F)c2)CC1	none
CC1CN(S(=O)(=O)c2cccc(C(=O)Nc3ccccc3N3CCCC3)c2)CC(C)O1 (centres undefined)	none
COc1cc2ccccc2cc1C(=O)Nc1nnc(-c2ccncc2)o1	none
Cc1cc(C)c(S(=O)(=O)N2CCOC2CNC(=O)C(=O)NCCc2c[nH]c3ccccc23)c(C)c1 (centres undefined)	SR-BI uptake up 196
Cn1c(SCC(=O)Nc2ccc(C(N)=O)cc2)nnc1-c1cccs1	none
Cc1ccc(S(=O)(=O)N2CCN(C(=O)COC(=O)c3cc([N+](=O)[O-])ccc3NCCO)CC2)c(C)c1	SR-BI HDL uptake 79
CCn1c2ccccc2c2cc(NC(=O)c3ccc(C)c([N+](=O)[O-])c3)ccc21	none
CCOc1ccccc1N1CCN(c2nc3ccccc3nc2C(C#N)C(=O)OC)CC1 (centres undefined)	SR-BI HDL uptake 75
O=c1ccn(-c2cccc(C(F)(F)F)c2)nc1-c1ccn(-c2cccc(Cl)c2)n1	none
COc1ccc(Cl)cc1CNC[C@H]1O[C@@H](n2ccc(N)nc2=O)[C@H](O)[C@@H]1O	none (no result: SR-BI HDL uptake, SR-BI uptake up)
CCOCCCn1c(=N)c(S(=O)(=O)c2ccc(C)cc2)cc2c(=O)n3cc(C)ccc3nc21	Vif inh 50 (no result: SR-BI HDL uptake, SR-BI uptake up)
O=C1Cn2nnc(-c3ccccc3)c2C2c3ccccc3CCN12 (centres undefined)	none (no result: PKA-R1A activ, SR-BI HDL uptake, PKA-R2B activ, SR-BI uptake up)
CCOC(=O)C1(C)CCN1C(=O)c1ccc(C(F)(F)F)cc1 (centres undefined)	none (no result: PKA-R1A activ, SR-BI HDL uptake, PKA-R2B activ, SR-BI uptake up)
Cn1c(=S)n(/N=C/c2cccs2)c2ccccc21	SR-BI uptake up 262
CCN(CC)c1ccc(/C=N/N2CCN(c3ccccc3OC)CC2)cc1	SR-BI HDL uptake 81
CSc1cccc(NC(=O)C2CCCN(S(C)(=O)=O)C2)c1 (centres undefined)	none (no result: SR-BI HDL uptake, SR-BI uptake up)
CCc1ccc(N2C(=O)/C(=C/c3cccs3)N(CC(=O)OC)C2=S)cc1	Vif inh 116
Cc1ccccc1C(=O)N1CCN(c2ccc(NC(=O)c3cccc(OC(C)C)c3)cc2)CC1	SR-BI HDL uptake 74
CCCN1C(=O)/C(=C/c2ccco2)SC1=Nc1ccc(OC)cc1	SR-BI HDL uptake 79
CCOCc1c(C(=O)OCC(=O)Nc2ccc(C)c(S(=O)(=O)N(C)C)c2)oc2ccccc12	none
CCOC(=O)c1nc2ccc(C)cc2c2c1C1CC(c3c(Cl)cccc31)N2C(=O)OCc1ccccc1 (centres undefined)	none (no result: SR-BI HDL uptake, SR-BI uptake up)
Cc1ccc(NC(=O)COC(=O)c2ccc([N+](=O)[O-])o2)cc1S(=O)(=O)N1CCCCCC1	none (no result: SR-BI HDL uptake, SR-BI uptake up)
CCCN1C(=O)c2cc(C(=O)Nc3ccc(OC)cc3OC)ccc2C1Nc1ccc(OC)cc1OC (centres undefined)	SR-BI HDL uptake 74
CCOc1ccc2oc(C(=O)NNC(=O)c3ccccc3O)c(C)c2c1	SR-BI HDL uptake 131
CCCN1C(=O)c2cc(C(=O)Nc3ccc(OC)c(OC)c3)ccc2C1Nc1ccc(OC)c(OC)c1 (centres undefined)	none
COc1ccc(CN2C(=O)c3ccccc3C2=O)cc1	Vif inh 62
Nc1nc(-c2ccccc2)c(N=Nc2ccccc2Cl)s1	SR-BI HDL uptake 88
CCOc1ncccc1C(=O)OCC(=O)NCc1ccccc1	none
CCCCCCc1cc2cc(-c3nnc(-c4ccccc4O)o3)c(=O)oc2cc1O	none
